DENV2 CPE = DENV2-induced cell death inhibition | DENV2-infected cells, cytopathic effect rescue, plate reader | CPE inhibition, % at 9.99 µM | 350,000 compounds, 1.7% hits; in the data active = CPE inhibition above about 20%, passing the limit was not always enough; tested in BHK-21 cells
E-sel inducer = E-selectin induction on HUVECs; P16581; HUVEC E-selectin immunofluorescence imaging; normalized: neutral wells 0, TNF-alpha wells 100; activation, % at 7.58 µM; 260,000 compounds, 0.37% hits; AID 686992;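 active = mean E-selectin-positive cell signal at least 10% of the positive control, reached in at least 60% of replicates, without over 20% cell loss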
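Read-out basis: % PE-positive cells; Test system: HUVEC primary endothelial cells; Technique: immunofluorescence imaging; Dosing: single-point compound dose.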
PglD DTNB = inhibitors of Campylobacter jejuni PglD acetyltransferase; purified PglD enzyme, DTNB colorimetric CoA detection; inhibition, % at 12.5 µM; 360,000 compounds, 0.098% hits; AID 602405; in the data active = inhibition above about 16%, passing the limit was not always enough
SIRT5 inh = sirtuin-5 (human) deacylase inhibition; Q9NXA8; Purified SirT5, succinyl-peptide AMC, trypsin-coupled fluorescence; inhibition, % at 15 µM; 330,000 compounds, 1.1% hits; in the data active = inhibition above about 15%
Target sequence (Q9NXA8 whole entry, looked up): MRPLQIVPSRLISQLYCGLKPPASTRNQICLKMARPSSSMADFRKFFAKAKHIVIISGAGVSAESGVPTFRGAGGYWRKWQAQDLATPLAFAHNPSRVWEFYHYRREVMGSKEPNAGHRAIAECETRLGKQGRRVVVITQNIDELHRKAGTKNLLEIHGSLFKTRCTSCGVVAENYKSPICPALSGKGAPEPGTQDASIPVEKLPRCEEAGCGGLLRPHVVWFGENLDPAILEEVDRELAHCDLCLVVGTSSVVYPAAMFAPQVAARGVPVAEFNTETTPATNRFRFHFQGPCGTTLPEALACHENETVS
ERAP1 HTS inh = inhibitors of human ERAP1 aminopeptidase; recombinant ERAP1, Leu-AMC fluorescence, 60 min; 340,000 compounds, 0.15% hits; inhibition, % at 10.7 µM; AID 652197;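 active = mean replicate inhibition of at least 30%, or all replicates individually reaching that 30% level; inactive = mean below 30% and not every replicate reaching it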
Of the large screens only hits and unclear results are named; the others gave an inactive call. This is a sample that favours compounds with a hit; in the whole collection about 2.5% have one here.

Cn1c(SCc2ccc(C#N)cc2)nnc1-c1ccccc1	SIRT5 inh 21 (no result: DENV2 CPE, E-sel inducer)
O=C(COc1ccccc1[N+](=O)[O-])Nc1ccc(Br)cc1	none (no result: ERAP1 HTS inh)
C[C@H](CO)N1C[C@H](C)[C@H](CN(C)C(=O)Nc2ccc(-c3ccccc3)cc2)OCc2ccccc2-c2c(n(C)c3ccccc23)C1=O	DENV2 CPE 88 (no result: PglD DTNB)
CN(CC1CCN(CCc2cccc(C(F)(F)F)c2)CC1)C(=O)c1ccccc1	none (no result: E-sel inducer)
COc1ccc(CNC(=O)C[C@@H]2C=C[C@@H](NC(=O)c3ccc4c(c3)OCO4)[C@H](CO)O2)cc1	DENV2 CPE 43.5
CC(=O)N[C@@H]1CC[C@H](CCNC(=O)C2CCCC2)O[C@@H]1CO	none
CS(=O)(=O)N1CC2(C1)[C@@H](c1ccccc1)[C@@H](CO)N2CCC(F)(F)F	DENV2 CPE 20 (no result: PglD DTNB)
Cc1noc(C)c1S(=O)(=O)Nc1ccc2c(c1)C(=O)N([C@H](C)CO)C[C@@H](C)[C@@H](CN(C)Cc1ccc(C(F)(F)F)cc1)OCCCC[C@H](C)O2	none
COc1ccc(CN(C)C[C@H]2Oc3ccc(NS(=O)(=O)c4ccc(Cl)cc4)cc3CC(=O)N([C@@H](C)CO)C[C@@H]2C)cc1	DENV2 CPE 24.5, SIRT5 inh 26.7
C[C@H](CO)N1C[C@H](C)[C@@H](CN(C)Cc2ccc(Oc3ccccc3)cc2)Oc2ccc(NS(=O)(=O)c3ccc(Cl)cc3)cc2CC1=O	SIRT5 inh 18.9
Cc1ccccc1C(=O)N1CCN(c2ccc(N3CCOCC3)nn2)CC1	none (no result: E-sel inducer)
C[C@@H]1CN([C@H](C)CO)C(=O)c2cc(C3=CCCCC3)cnc2O[C@@H]1CN(C)C(=O)C1CCOCC1	none
C=CCN1C(=O)N(c2ccc(Cl)cc2)C(=O)C1CC(=O)Nc1ccc(F)cc1 (stereo not drawn)	none (no result: PglD DTNB)
COc1ccc(-n2nnc3c(=O)n(CC(=O)N4CCC(C)CC4)cnc32)cc1	none
CCCNC(=O)N(C)C[C@H]1Oc2ncc(Br)cc2C(=O)N([C@@H](C)CO)C[C@H]1C	none
O=C(C[C@H]1C=C[C@H](NC(=O)Nc2cccc(F)c2)[C@@H](CO)O1)NCC1CCCCC1	none
O=C1NN(c2ccc(Cl)cc2)C(=O)/C1=C\c1ccc(-c2cccc(C(=O)O)c2)o1	SIRT5 inh 28 (no result: E-sel inducer, PglD DTNB)
CC(C)(C)OC(=O)N1Cc2[nH]c3ccccc3c2C[C@@H]1C(=O)O	none
CCC/C(=C1/c2ccccc2C(=O)N1c1ccccc1)c1ccc(O[C@@H]2CCCCO2)cc1	DENV2 CPE 37
CC(C)(C)Cc1nnc(NC(=O)CN2C(=O)c3ccccc3C2=O)s1	none (no result: E-sel inducer, PglD DTNB)
Cn1c(SCC(=O)Nc2sccc2C(N)=O)nnc1-c1ccncc1	none
COc1ccc(NC(=O)C2CC(=O)N(c3cc(C)ccc3C)C2)cc1 (stereo not drawn)	none (no result: DENV2 CPE, E-sel inducer, SIRT5 inh, ERAP1 HTS inh)
CCOc1ccc(-c2nn3c(-c4ccccc4)nnc3s2)cc1	none (no result: DENV2 CPE, E-sel inducer, SIRT5 inh, ERAP1 HTS inh)
COc1ccc(/C=C/C(=O)NCCCn2ccnc2)cc1	none (no result: PglD DTNB)
COc1ccc(S(=O)(=O)N(C)C[C@H]2Oc3ncc(/C=C/c4ccccc4)cc3C(=O)N([C@H](C)CO)C[C@@H]2C)cc1	SIRT5 inh 20 (no result: E-sel inducer)
CC1(C)Oc2ccc3ccc(=O)oc3c2C[C@H]1O[C@@H]1O[C@H](CO)[C@@H](O)[C@H](O)[C@H]1O	DENV2 CPE 41 (no result: SIRT5 inh, ERAP1 HTS inh)
CC[C@H]1C/C=C\Cc2ccccc2[C@@H](C(=O)C[C@@H](O)CC(C)=O)OC1=O	SIRT5 inh 18
N=C1/C(=C/c2ccco2)C(=O)N=C2SC(CC(=O)N3CCCC3)=NN12	SIRT5 inh 19.5
CC(Oc1ccc2ccc(=O)oc2c1)C(=O)NC(Cc1c[nH]c2ccc(O)cc12)C(=O)O (stereo not drawn)	DENV2 CPE 102 (no result: E-sel inducer)
Cc1nc(NC(=O)C2CC2)sc1C	SIRT5 inh 22.3 (no result: E-sel inducer)
C[C@H]1CN([C@@H](C)CO)C(=O)c2c(c3ccccc3n2C)-c2ccccc2CO[C@H]1CN(C)C(=O)Nc1ccc(-c2ccccc2)cc1	none (no result: PglD DTNB)
CC(=O)N1CCN(C(=O)COC(=O)CNC(=O)c2ccccc2C)CC1	none (no result: PglD DTNB)
CC1(C(=O)NS(C)(=O)=O)CCN1C(=O)C/C=C/c1ccccc1 (stereo not drawn)	DENV2 CPE 61
C[C@H]1CN([C@@H](C)CO)C(=O)c2cccc(NC(=O)CCCCCC(=O)Nc3ccccc3N)c2O[C@H]1CN(C)Cc1ccc(-c2ccccc2)cc1	none (no result: PglD DTNB)
C[C@H](CO)N1C[C@H](C)[C@@H](CN(C)Cc2ccc(C(F)(F)F)cc2)Oc2ccc(NC(=O)CCCCCC(=O)Nc3ccccc3N)cc2CC1=O	none
COc1ccc(CN(C)C[C@H]2Oc3c(NS(=O)(=O)c4ccc(C)cc4)cccc3C(=O)N([C@H](C)CO)C[C@@H]2C)cc1	DENV2 CPE 31
CCOC(=O)N1CCC(NC(=O)c2cc(S(=O)(=O)NCCc3ccccc3)ccc2F)CC1	none (no result: PglD DTNB)
COC(=O)[C@@]12CCCCN1[C@H](c1ccc(-c3ccc(F)cc3)cc1)[C@H]1C(=O)N(C)C(=O)[C@H]12	DENV2 CPE 39.0 (no result: E-sel inducer, SIRT5 inh)
C[C@@H]1CN([C@H](C)CO)C(=O)Cc2cc(NC(=O)Nc3cccc4ccccc34)ccc2O[C@@H]1CN(C)Cc1ccc(Cl)c(Cl)c1	none
CC(C)CC#Cc1ccc2c(c1)O[C@@H](CN(C)C(=O)CC1CC1)[C@H](C)CN([C@@H](C)CO)S2(=O)=O	none
O=C(NCc1ccccn1)[C@@H]1[C@@H](CO)[C@@H]2Cn3c(cccc3=O)[C@@H]2N1CCc1ccccc1	SIRT5 inh 16
CC(=O)Nc1ccc(NC(=O)C(C)Sc2n[nH]c(-c3cccs3)n2)cc1 (stereo not drawn)	none
CNC[C@H]1Oc2c(NC(=O)c3ccncc3)cccc2C(=O)N([C@@H](C)CO)C[C@H]1C	DENV2 CPE 38.5
O=C(NCC[C@H]1CC[C@H](NC(=O)C2CCCC2)[C@H](CO)O1)c1cc(Cl)cc(Cl)c1	none
C[C@@H](NC(=O)C[C@H]1C=C[C@H](NC(=O)C2CC2)[C@@H](CO)O1)c1ccccc1	SIRT5 inh 17
CN(CC(=O)Nc1ccccc1Cl)C(=O)COC(=O)/C=C/c1cccs1	none (no result: E-sel inducer)
CC(C)NC(=O)Nc1ccc2c(c1)C(=O)N([C@H](C)CO)C[C@@H](C)[C@H](CN(C)Cc1ccc(C(F)(F)F)cc1)OCCCC[C@H](C)O2	none (no result: E-sel inducer)
CCOC(=O)N1CCN(C(=O)/C=C/c2c(C)nn(-c3ccc(F)cc3)c2Cl)CC1	none (no result: E-sel inducer, PglD DTNB)
COc1ccc(NC(=O)N(C)C[C@@H]2Oc3ccc(NS(=O)(=O)c4c(C)noc4C)cc3C(=O)N([C@@H](C)CO)C[C@@H]2C)cc1	DENV2 CPE 26.9

Screening results (PubChem)
